For 54 sequences, folding enthalpy and Tm results are on record in the array DNA melting data of Ke et al. (doi:10.1101/2024.01.08.574731).

The nature of series [1]: folding enthalpy; higher = less favourable; fluorescence melt of hairpins on a sequencing array, two-state fit. The settings on record: sodium 0.088 M. Summed up: (§1)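 Hairpins were imaged by Cy3 fluorescence on a sequenced MiSeq flow cell with annealed Cy3 and quencher oligos, in 50 mM Na-HEPES pH 8.0, 25 mM NaCl, in 2.5 °C steps up to 60 °C. Bootstrapped two-state fits of normalised signals gave melting temperature and folding enthalpy. Four replicates were combined by inverse variance, and fitted temperatures were raised by 9.35 °C to match UV melts.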

A short description of series [2]: melting temperature; fluorescence melt of hairpins on a sequencing array, two-state fit, raised by 9.35 °C to match UV melts. The settings on record: sodium 0.088 M. Summed up: as §1

GATGGCGGAAACGCTATC (((.(((....))).))): the folding enthalpy in series [1] was -27.2 kcal/mol. Moreover, in series [2], the Tm is 52 °C.
On the same counts, the results for GATGGGGCGAAAGCCATC (((..(((....)))))) are -12 kcal/mol and 38.1 °C.
In the case of GATGGGGGAAACCTCGTC ((.(.((....)).).)), the folding enthalpy in series [1] was -20 kcal/mol. Also, the Tm in series [2] amounted to 33.2 °C.
For the sequence GATGGTGCGAAAGCAATC (((..(((....)))))), the folding enthalpy in series [1] was -8.86 kcal/mol. Moreover, the Tm in series [2] amounted to 28.7 °C.
On to GATGGTGGAAACACCGTC ((.((((....)))).)), for which the folding enthalpy in series [1] is -23.7 kcal/mol. Moreover, the Tm in series [2] came to 53.6 °C.
Consider GATGGTGGAAACACTATC (((.(((....))).))), for which, in series [1], the folding enthalpy is -31 kcal/mol. The Tm in series [2] was determined as 43.1 °C.
On the same counts, the results for GATGGTGGAAACGCTATC (((.(.(....).).))) are -16.2 kcal/mol and 31.3 °C.
On the same counts, the results for GATGGTGGAAACGTCATC ((((..(....)..)))) are -19.6 kcal/mol and 33.3 °C.
On the same counts, the results for GATGTCCGAAAGGAAATC (((.(((....))).))) are -24 kcal/mol and 43.6 °C.
As for GATGTCGGAAACAACATC (((((.(....).))))), in series [1], the folding enthalpy is -28.9 kcal/mol. For the same sequence, the Tm in series [2] worked out at 35.7 °C.
On the same counts, the results for GATGTCGGAAACGGTATC (((..((....))..))) are -21.2 kcal/mol and 31.6 °C.
Consider GATGTGACGAAAGTCATC (((..(((....)))))), for which, in series [1], the folding enthalpy is -12 kcal/mol. In addition, the Tm in series [2] is 34.2 °C.
Turning to GATGTGCGAAAGCAATC (((.(((....)))))), the folding enthalpy in series [1] was -11.3 kcal/mol. For the same sequence, the Tm in series [2] was 38.2 °C.
As to GATGTGGGAAACTACATC (((((.(....).))))), in series [1], the folding enthalpy was -36.5 kcal/mol. In addition, the Tm in series [2] came out at 44.9 °C.
Turning to GATGTTGGAAACAACATC (((((((....))))))), the folding enthalpy in series [1] was -44.6 kcal/mol. For the same sequence, the Tm in series [2] turned out to be 58.4 °C.
For the sequence GATGTTGGAAACAGTATC (((..((....))..))), in series [1], the folding enthalpy was -10.2 kcal/mol. Further, the Tm in series [2] was 27 °C.
On the same counts, the results for GATTAAGAAATTAATC ((((((....)))))) are -14.9 kcal/mol and 30.4 °C.
Take GATTAAGCGAAAGCTATC (((..(((....)))))): the folding enthalpy in series [1] was -9.58 kcal/mol. Further, the Tm in series [2] was determined as 29.5 °C.
On the same counts, the results for GATTAAGGAAACTTGATC (((.(((....))).))) are -26.6 kcal/mol and 30.3 °C.
In the case of GATTACCGAAAGGTGATC (((.(((....))).))), the folding enthalpy in series [1] was -37.5 kcal/mol. The Tm in series [2] amounted to 51.8 °C.
For GATTACGAAAGTAATC ((((((....)))))), the folding enthalpy in series [1] was -40 kcal/mol. Moreover, the Tm in series [2] came out at 56.4 °C.
On to GATTACGAAAGTATGATC ((((((....)))..))), for which, in series [1], the folding enthalpy was -6.67 kcal/mol. The Tm in series [2] is 14.5 °C.
On to GATTACGGAAACGTAACC (.(((((....))))).), for which the folding enthalpy in series [1] is -16.6 kcal/mol. In series [2], the Tm stood at 33.8 °C.
Turning to GATTATGAAAATAATC ((((((....)))))), the folding enthalpy in series [1] was -29.5 kcal/mol. Further, the Tm in series [2] came out at 40.1 °C.
On the same counts, the results for GATTATGGAAACATAGTC ((.((((....)))).)) are -16.8 kcal/mol and 31.7 °C.
Take GATTCAGGAAACCGAATC (((((.(....).))))): in series [1], the folding enthalpy is -26.2 kcal/mol. In series [2], the Tm was found to be 36 °C.
On to GATTCAGGAAACTGAATC (((((((....))))))), for which the folding enthalpy in series [1] was -36.9 kcal/mol. Moreover, the Tm in series [2] worked out at 55.7 °C.
With GATTCCCGAAAGGGTATC (((.(((....))).))), in series [1], the folding enthalpy is -23.4 kcal/mol. The Tm in series [2] stood at 45.6 °C.
GATTCCGAAAGGAATATC ((((((....)))..))): the folding enthalpy in series [1] is -17.4 kcal/mol. Also, the Tm in series [2] is 46.6 °C.
For the sequence GATTCCGGAAACAGAATC (((((.(....).))))), in series [1], the folding enthalpy was -23.4 kcal/mol. Moreover, the Tm in series [2] was determined as 32.1 °C.
With GATTCCGGAAACGGAATC (((((((....))))))), the folding enthalpy in series [1] is -42.5 kcal/mol. Also, the Tm in series [2] turned out to be 64.7 °C.
Turning to GATTCCGGAAACGGAGTC ((.((((....)))).)), the folding enthalpy in series [1] is -23.8 kcal/mol. In addition, in series [2], the Tm was 47.6 °C.
On the same counts, the results for GATTCGCGAAAGCGATC (((.(((....)))))) are -11.6 kcal/mol and 44.5 °C.
On the same counts, the results for GATTCGCGAAAGCGCATC (((.(((....))).))) are -21.5 kcal/mol and 42.7 °C.
On the same counts, the results for GATTCGGGAAACCAAATC ((((.((....)).)))) are -22.3 kcal/mol and 30.1 °C.
In the case of GATTCGGGAAACCGAGTC ((.((((....)))).)), in series [1], the folding enthalpy is -28 kcal/mol. In series [2], the Tm is 46.7 °C.
Turning to GATTCGGGAAACTGGATC (((.(.(....).).))), the folding enthalpy in series [1] is -24.2 kcal/mol. Also, the Tm in series [2] was found to be 30.8 °C.
For the sequence GATTCTGGAAACAGGATC (((.(((....))).))), the folding enthalpy in series [1] is -37.1 kcal/mol. In addition, in series [2], the Tm amounted to 42.7 °C.
Regarding GATTCTGGAAACGGAATC (((((.(....).))))), the folding enthalpy in series [1] was -37.2 kcal/mol. The Tm in series [2] is 44.4 °C.
Turning to GATTGACCGAAAGGTATC (((..(((....)))))), the folding enthalpy in series [1] was -11.6 kcal/mol. The Tm in series [2] is 28.5 °C.
Regarding GATTGAGGAAACTCGATC (((.(((....))).))), the folding enthalpy in series [1] was -33.1 kcal/mol. Moreover, the Tm in series [2] was 43.2 °C.
On the same counts, the results for GATTGAGGAAACTTGATC (((..((....))..))) are -7.66 kcal/mol and 22.4 °C.
Take GATTGCCCGAAAGGGATC (((..(((....)))))): in series [1], the folding enthalpy is -7.39 kcal/mol. In addition, the Tm in series [2] turned out to be 25.8 °C.
Consider GATTGCGCGAAAGCGATC (((..(((....)))))), for which the folding enthalpy in series [1] is -9.1 kcal/mol. Also, in series [2], the Tm was determined as 32 °C.
As to GATTGCGGAAACGCGATC (((.(((....))).))), the folding enthalpy in series [1] is -30.7 kcal/mol. Besides, the Tm in series [2] was 57.5 °C.
For GATTGCGGAAACGTAGTC ((.(.((....)).).)), the folding enthalpy in series [1] is -11.4 kcal/mol. Moreover, the Tm in series [2] came out at 29.8 °C.
With GATTGCGGAAACGTGATC (((..((....))..))), the folding enthalpy in series [1] was -30.6 kcal/mol. In addition, in series [2], the Tm was determined as 40.7 °C.
With GATTGGCGAAAGCCCATC (((.(((....))).))), in series [1], the folding enthalpy was -17 kcal/mol. Besides, the Tm in series [2] stood at 38.4 °C.
For GATTGGGCGAAAGCCATC (((..(((....)))))), in series [1], the folding enthalpy was -8.31 kcal/mol. Moreover, the Tm in series [2] stood at 26.8 °C.
As to GATTGTGGAAACGCAATC (((((.(....).))))), the folding enthalpy in series [1] is -35.5 kcal/mol. Moreover, the Tm in series [2] stood at 47.2 °C.
Regarding GATTTACGAAAGTAGATC (((.(((....))).))), the folding enthalpy in series [1] was -29.5 kcal/mol. The Tm in series [2] was found to be 41.9 °C.
As to GATTTCCCGAAAGGGATC (((..(((....)))))), the folding enthalpy in series [1] was -10.4 kcal/mol. For the same sequence, in series [2], the Tm stood at 26.2 °C.
For GATTTCCGAAAGGAGATC (((.(((....))).))), the folding enthalpy in series [1] was -34.3 kcal/mol. Besides, in series [2], the Tm is 46.8 °C.
GATTTCGGAAACGAAGTC ((.((((....)))).)): in series [1], the folding enthalpy is -23.8 kcal/mol. Further, the Tm in series [2] stood at 39.3 °C.
